From ChEMBL document CHEMBL4715734, “Discovery of the Potent and Selective M1 PAM-Agonist N-[(3R,4S)-3-Hydroxytetrahydro-2H-pyran-4-yl]-5-methyl-4-[4-(1,3-thiazol-4-yl)benzyl]pyridine-2-carboxamide (PF-06767832): Evaluation of Efficacy and Cholinergic Side Effects” (J Med Chem, 2016)
Changes are numbered by the printed parent chain.

Key:
[1] = Toxicity in male Beagle dog assessed as effect on heart rate at 3 mg/kg, po observed upto 9 hrs post last dose by telemetry; type: organism-based, Canis lupus familiaris; conditions: in vivo
In short: (§1)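 Crossover telemetry study in dogs at three oral doses (0.3, 1 and 3 mg/kg), N=4. Endpoints were blood pressure, maximum systolic left ventricular pressure, LV +dP/dt max, activity, heart rate, and RR, QT and QTc intervals, followed up to 9 h post dose.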

[2] = Unbound brain concentration in […] in Sprague-Dawley rat model at 0.32 mg/kg, sc measured after 1.67 hrs; type: ADME, organism-based; conditions: in vivo
In short: (§2)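 Randomly selected animals (N=2/dose) at the end of the rat PPI study, T = 1.67 h. Dosed subcutaneously as a suspension in 0.5% methylcellulose in water. Plasma and brain concentrations were averaged.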

[3] = Toxicity in dog assessed as induction of loose stool at 3 mg/kg, po using spray-dried dispersion formulation; type: organism-based, Canis lupus familiaris; conditions: in vivo
[4] = Toxicity in rat assessed as increase in food intake at 10 mg/kg, po administered for 14 days; type: organism-based; conditions: in vivo, 336 h, time 14 day
In short: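 Two-week repeat-dose toxicity study in rats. Oral dosing in 0.5% methylcellulose at 3, 10, 30 (males)/15 (females) mg/kg, N=4/sex/dose. Food intake, body weight gain and histopathology were assessed.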

[5] = Ratio of fAUC in monkey brain to plasma; type: ADME, cell-free, Macaca mulatta; conditions: rhesus monkey, brain and plasma; read-out: Ratio AUC
[6] = biological target: T1, Muscarinic acetylcholine receptor M1 (Homo sapiens, UniProt P11229); test: Positive allosteric modulation of muscarinic M1 receptor (unknown origin) expressed in CHO cells assessed as increase in Ach-induced accumulation of inositol phosphate accumulation measured after 30 mins by HTRF assay; type: functional, cell-based
T1 sequence (P11229 whole entry): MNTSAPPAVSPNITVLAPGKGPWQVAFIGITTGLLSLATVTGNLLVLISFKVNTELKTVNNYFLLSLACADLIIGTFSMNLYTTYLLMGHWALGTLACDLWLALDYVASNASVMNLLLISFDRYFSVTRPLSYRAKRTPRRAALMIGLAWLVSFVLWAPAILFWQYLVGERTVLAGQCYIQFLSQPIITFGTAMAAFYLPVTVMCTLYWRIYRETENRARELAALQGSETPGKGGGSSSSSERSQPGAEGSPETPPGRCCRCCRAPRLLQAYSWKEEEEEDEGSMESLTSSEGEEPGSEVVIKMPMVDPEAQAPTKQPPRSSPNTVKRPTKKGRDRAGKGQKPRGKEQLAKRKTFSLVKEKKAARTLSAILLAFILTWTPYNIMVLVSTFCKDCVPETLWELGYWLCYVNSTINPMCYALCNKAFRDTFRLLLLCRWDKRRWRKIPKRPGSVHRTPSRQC

[7] = Unbound plasma concentration in CD-1 mouse at 3.2 mg/kg, sc measured after 2 hrs by LC-MS/MS analysis; type: ADME, organism-based; conditions: in vivo
[8] = Unbound brain concentration in […] in Sprague-Dawley rat model at 1 mg/kg, sc measured after 1.67 hrs; type: ADME, organism-based; conditions: in vivo; in short: as §2
[9] = Unbound plasma concentration in amphetamine-induced C57BL/6J mouse model of hyperlocomotion at 3.2 mg/kg, sc measured after 1 hr; type: ADME, organism-based; conditions: in vivo
In short: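 Satellite PK animals from the mouse aLMA study, N=2/dose. Dosed subcutaneously with a solution in 5/15/80 DMSO/Solutol/water. Plasma and brain were sampled at T = 1 h.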

[10] = Intrinsic clearance in human liver microsome; type: ADME; conditions: liver microsomes, read-out: CLH
[11] = fCmax in rat at 10 mg/kg, po administered for 14 days; type: ADME, organism-based; conditions: in vivo, 336 h, time 14 day
In short: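 2-week repeat oral dosing in rats, 0.5% methylcellulose formulation; N=4/sex/dose; doses 3, 10, 30 (males)/15 (females) mg/kg; unbound exposures reported per dose and sex.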

[12] = fCmax in dog at 0.3 mg/kg, po measured after 4 hrs using spray-dried dispersion formulation; type: ADME, organism-based, Canis lupus familiaris; conditions: in vivo
In short: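 Dogs from the crossover cardiovascular telemetry study (N=4), dosed orally at 0.3, 1 and 3 mg/kg; unbound Cmax extrapolated from 4 h post-dose in-life plasma samples.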

[13] = Toxicity in male Beagle dog assessed as decrease in QT interval at 3 mg/kg, po administered as single dose observed upto 9 hrs post last dose by telemetry; type: organism-based, Canis lupus familiaris; conditions: in vivo; in short: as §1
[14] = Toxicity in dog assessed as emesis at 15 mg/kg, po using spray-dried dispersion formulation; type: organism-based, Canis lupus familiaris; conditions: in vivo
In short: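 Dogs received single escalating oral doses as a spray-dried dispersion (10% drug loading with HPMCAS-M). The dispersion was suspended in 0.5 wt% methylcellulose/0.5 wt% HPMCAS in 20 mM tris buffer, pH 7.4. One dog per sex per dose was used, and clinical signs were recorded.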

[15] = biological target: T2, Muscarinic acetylcholine receptor M1 (Rattus norvegicus) (UniProt P08482); test: Positive allosteric modulation of muscarinic M1 receptor in Sprague-Dawley rat hippocampal slice assessed as increase in carbachol-induced CA1 spiked rates by electrophysiological analysis; conditions: filed as positive allosteric modulator
T2 sequence (whole entry): T1 sequence (P11229 whole entry) with A5V, T254S, P309S, R320K, A337G, I413V

[16] = biological target: T3, Muscarinic acetylcholine receptor M2 (Homo sapiens, UniProt P08172); test: Positive allosteric modulation of human recombinant muscarinic M2 receptor stably expressed in HEK cells assessed as increase in ACh-induced cAMP accumulation up to 10 uM measured after 10 mins by GloSensor cAMP Assay; type: cell-based
T3 sequence (P08172 whole entry): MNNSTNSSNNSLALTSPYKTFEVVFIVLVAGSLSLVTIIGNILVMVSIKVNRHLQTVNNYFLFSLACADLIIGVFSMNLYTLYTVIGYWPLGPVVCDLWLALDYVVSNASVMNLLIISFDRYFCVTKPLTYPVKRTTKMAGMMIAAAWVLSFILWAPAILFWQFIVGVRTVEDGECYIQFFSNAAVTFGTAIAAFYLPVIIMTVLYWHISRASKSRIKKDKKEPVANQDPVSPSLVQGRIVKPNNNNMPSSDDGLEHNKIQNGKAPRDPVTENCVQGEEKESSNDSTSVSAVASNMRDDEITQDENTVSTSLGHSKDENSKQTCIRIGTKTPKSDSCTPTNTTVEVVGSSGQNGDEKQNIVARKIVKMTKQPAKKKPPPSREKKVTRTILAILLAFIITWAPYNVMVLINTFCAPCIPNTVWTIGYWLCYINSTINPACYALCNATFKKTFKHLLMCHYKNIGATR

[17] = Toxicity in dog assessed as induction of soft stool at 45 mg/kg, po using spray-dried dispersion formulation measured after 45 mins; type: organism-based, Canis lupus familiaris; conditions: in vivo, 0.75 h

Compound: Cc1cnc(C(=O)N[C@H]2CCOC[C@@H]2O)cc1Cc1ccc(-c2cscn2)cc1
- Activity [1]: 25 bpm
- Drug uptake(free) [2]: 4.3 nM
- Activity [3]: Toxic
- Activity [4]: Non-Toxic
- Kp uu [5]: 0.51
- EC50 [6]: 447 nM
- Cp(f) [7]: 176 nM
- Drug uptake(free) [8]: 17.4 nM
- Cp(f) [9]: 255 nM
- CLint scaled [10]: < 8 mL/min/kg
- fCmax [11]: 562 nM
- fCmax [12]: 41 nM
- Activity [13]: Toxic
- Activity [14]: Toxic
- Activity [15]: Dose-dependent effect
- Activity [16]: Not Active
- Activity [17]: Toxic
